From ChEMBL document CHEMBL1121771, “Chemistry and hypoglycemic activity of benzimidoylpyrazoles” (J Med Chem, 1981)

What was measured:
[1] = species: Rattus norvegicus; experiment: Percent change in blood glucose concentration in glucose-primed rat to that of control rats.; assay type: functional
How it was run: (§1)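 Male Sprague-Dawley rats (140-150 g), groups of six, fasted 16 h, then given 100 mg glucose sc in 0.5 mL isotonic NaCl. Test compound given orally right after as an aqueous carboxymethylcellulose suspension (0.5 mL); controls received vehicle. Blood was taken by cardiac puncture under light ether anesthesia 2 h later. Glucose measured by Autoanalyzer modification of Hoffman method; mean percent change versus control group.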

[2] = test system: Rattus norvegicus; experiment: Blood glucose concentration 2 hours after the administration in glucose-primed rat at 100 mg/kg.; assay type: functional; how it was run: as §1
[3] = test system: Rattus norvegicus; experiment: Blood glucose concentration at 2 hours after the administration in glucose-primed rat; assay type: functional; how it was run: as §1
[4] = test system: Cavia porcellus; experiment: Percent reduction in blood glucose after perorally administration of compound at 30 mg/kg in normal fasted guinea pig; assay type: functional; conditions: route oral
How it was run: (§2)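 Hartley guinea pigs (450-500 g), male and female, grouped by sex in fours, food withheld 18 h, water allowed. Zero-time blood taken by cardiac puncture, then oral dosing, with a second cardiac sample 5 h later. Reported as percent change in blood glucose relative to the pretreatment value.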

[5] = Lethal dose after intraperitoneal administration in mouse; conditions: in vivo, ip
[6] = Lethal dose after peroral administration in mouse; conditions: in vivo, po
[7] = test system: Rattus norvegicus; experiment: Percent reduction in blood glucose after perorally administration of compound at 25 mg/kg in adrenalectomized rat; conditions: route oral
[8] = test system: Rattus norvegicus; experiment: Percent reduction in blood glucose after perorally administration of compound at 100 mg/kg in non-glucose-primed rat; conditions: route oral
[9] = test system: Rattus norvegicus; experiment: Percent reduction in blood glucose after perorally administration of compound at 29.2 mg/kg in alloxanized rat; assay type: functional; conditions: route oral
How it was run: (§3)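 Male Sprague-Dawley rats (180-220 g) made diabetic with 225 mg/kg alloxan monohydrate intraabdominally; glucosuria checked by reagent strip after 3 days, positives grouped in sixes. Control tail-vein blood taken, oral compound given, blood resampled at 5 h. Reported as percent change in blood glucose versus pretreatment.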

[10] = test system: Cavia porcellus; experiment: Percent reduction in blood glucose after perorally administration of compound at 150 mg/kg in normal fasted guinea pig; assay type: functional; conditions: route oral; how it was run: as §2
[11] = test system: Cavia porcellus; experiment: Percent reduction in blood glucose after perorally administration of compound at 160 mg/kg in normal fasted guinea pig; assay type: functional; conditions: route oral; how it was run: as §2
[12] = test system: Rattus norvegicus; experiment: Percent reduction in blood glucose after perorally administration of compound at 25 mg/kg in glucose-primed rat; assay type: functional; conditions: route oral; how it was run: as §1
[13] = test system: Rattus norvegicus; experiment: Percent reduction in blood glucose after perorally administration of compound at 500 mg/kg in glucose-primed rat; assay type: functional; conditions: route oral; how it was run: as §1
[14] = test system: Cavia porcellus; experiment: Percent reduction in blood glucose after perorally administration of compound at 125 mg/kg in normal fasted guinea pig; assay type: functional; conditions: route oral; how it was run: as §2
[15] = test system: Rattus norvegicus; experiment: Percent reduction in blood glucose after perorally administration of compound at 10 mg/kg in adrenalectomized rat(p= 0.05); assay type: functional; conditions: route oral
[16] = test system: Rattus norvegicus; experiment: Percent reduction in blood glucose after perorally administration of compound at 250 mg/kg in glucose-primed rat; assay type: functional; conditions: route oral; how it was run: as §1
[17] = test system: Rattus norvegicus; experiment: Percent reduction in blood glucose after perorally administration of compound at 10 mg/kg in glucose-primed rat; assay type: functional; conditions: route oral; how it was run: as §1
[18] = test system: Rattus norvegicus; experiment: Percent reduction in blood glucose after perorally administration of compound at 20 mg/kg in adrenalectomized rat; assay type: functional; conditions: route oral
[19] = test system: Rattus norvegicus; experiment: Percent reduction in blood glucose after perorally administration of compound at 100 mg/kg in alloxanized rat; assay type: functional; conditions: route oral; how it was run: as §3
[20] = test system: Cavia porcellus; experiment: Percent reduction in blood glucose after perorally administration of compound at 100 mg/kg in normal fasted guinea pig; assay type: functional; conditions: route oral; how it was run: as §2
[21] = test system: Rattus norvegicus; experiment: Percent reduction in blood glucose after perorally administration of compound at 25 mg/kg in non-glucose-primed rat; assay type: functional; conditions: route oral
[22] = test system: Rattus norvegicus; experiment: Percent reduction in blood glucose after perorally administration of compound at 300 mg/kg in alloxanized rat; assay type: functional; conditions: route oral; how it was run: as §3
[23] = test system: Rattus norvegicus; experiment: Percent reduction in blood glucose after perorally administration of compound at 50 mg/kg in glucose-primed rat; assay type: functional; conditions: route oral; how it was run: as §1
[24] = test system: Rattus norvegicus; experiment: Percent reduction in blood glucose after perorally administration of compound at 25 mg/kg in adrenalectomized rat; assay type: functional; conditions: route oral
[25] = test system: Rattus norvegicus; experiment: Percent reduction in blood glucose after perorally administration of compound at 100 mg/kg in non-glucose-primed rat; assay type: functional; conditions: route oral
[26] = test system: Rattus norvegicus; experiment: Percent reduction in blood glucose after perorally administration of compound at 100 mg/kg in glucose-primed rat; assay type: functional; conditions: route oral; how it was run: as §1
[27] = test system: Rattus norvegicus; experiment: Percent reduction in blood glucose after perorally administration of compound at 300 mg/kg in non-glucose-primed rat; conditions: route oral
[28] = test system: Rattus norvegicus; experiment: Percent reduction in blood glucose after perorally administration of compound at 120 mg/kg in non-glucose-primed rat; assay type: functional; conditions: route oral
[29] = test system: Cavia porcellus; experiment: Percent reduction in blood glucose after perorally administration of compound at 25 mg/kg in normal fasted guinea pig; assay type: functional; conditions: route oral; how it was run: as §2
[30] = test system: Rattus norvegicus; experiment: Percent reduction in blood glucose after perorally administration of compound at 80 mg/kg in non-glucose-primed rat; assay type: functional; conditions: route oral

Compound | Change [1] [%] | Blood glucose [2] [%] | Blood glucose [3] [%] | further results
COC(=O)c1cc(-c2ccc(Cl)cc2)n(/C(=N\C2CCCCC2)c2ccccc2)n1 | 4.4 | 84.9 | – | –
COC(=O)c1cc(C)n(/C(=N\c2ccccc2)c2ccccc2)n1 | 34.3 | – | 58 | –
CC/N=C(/c1ccccc1)n1nc(C)cc1C | 24.7 | 58.6 | – | –
COC(=O)c1cc(-c2ccc(Cl)cc2)n(/C(=N\c2ccccc2)c2ccccc2C)n1 | 6.3 | 71.1 | – | –
COC(=O)c1cc(C)n(/C(=N\CC(C)C)c2cccc(C(F)(F)F)c2)n1 | 25.2 | 62.2 | – | –
COC(=O)c1cc(-c2ccc(Cl)cc2)n(/C(=N\c2ccc(OC)cc2)c2ccccc2)n1 | 3.9 | 78.4 | – | –
Cc1cc(C)n(/C(=N\c2ccccc2)c2ccccc2)n1 | 18.3 | – | 72.1 | –
Cc1cc(C)n(/C(=N\CC(C)C)c2ccccc2)n1 | 10.6 | 62.8 | – | –
COC(=O)c1cc(C)n(/C(=N\c2ccc(C)cc2)c2ccc(C)cc2)n1 | 25.4 | – | 60.4 | –
CCCC/N=C(/c1ccccc1)n1nc(C(=O)OC)cc1C | 21.2 | 66.1 | – | –
COC(=O)c1cc(C)n(/C(=N\C2CCCCC2)c2ccccc2)n1 | 34.5 | – | 52.1 | Reduction [3]: 27%; Reduction [4]: 0%; LD50 [5]: 1000 mg/kg; LD50 [6]: 1000 mg/kg; Reduction [7]: 32%; Reduction [8]: 7.6%; Reduction [9]: 29.5%
COC(=O)c1cc(C)n(/C(=N\c2ccc(Cl)cc2)c2ccccc2)n1 | 5.5 | 78.7 | – | –
Cc1ccc(S(=O)(=O)NC(=O)NN2CCCCCC2)cc1 [TOLAZAMIDE] | – | – | – | Reduction [10]: 30.4%; Reduction [11]: 25%; Reduction [12]: 50%; Reduction [13]: 51.1%; Reduction [14]: 26.7%; Reduction [15]: 75.8%; Reduction [16]: 42.9%; Reduction [17]: 28.1%; Reduction [18]: 85.6%; LD50 [5]: 1000 mg/kg; Reduction [19]: 0%; Reduction [20]: 33.5%; LD50 [6]: 1000 mg/kg; Reduction [21]: 29.4%
CC/N=C(/c1ccccc1)n1nc(C(=O)OC)cc1C | 34 | 54.9 | – | –
COC(=O)c1cc(C)n(/C(=N\c2cccc(OC)c2)c2ccccc2)n1 | 22 | – | 63 | –
COC(=O)c1cc(C)n(/C(=N\c2ccccc2OC)c2ccccc2)n1 | 35.1 | – | 96 | –
COC(=O)c1cc(C)n(/C(=N\c2ccccc2)c2ccccc2Cl)n1 | 8.9 | 70 | – | –
Cc1cc(C)n(/C(=N\C2CCCCC2)c2ccccc2)n1 | 13.6 | 69.8 | – | –
COC(=O)c1cc(C)n(/C(=N\CC(C)C)c2ccc(C)cc2)n1 | 19 | 65.2 | – | –
COC(=O)c1cc(-c2ccc(Cl)cc2)n(/C(=N\c2ccccc2)c2ccccc2)n1 | 5.6 | 81.1 | – | –

Compound | Change [1] [%] | Blood glucose [2] [%] | Blood glucose [3] [%] | further results
COC(=O)c1cc(C)n(/C(=N\c2cccc(C(F)(F)F)c2)c2ccccc2)n1 | 33.5 | – | 57.9 | –
COC(=O)c1cc(-c2ccc(Cl)cc2)n(/C(=N\C2CCCCC2)c2ccccc2OC)n1 | 12.9 | 69.2 | – | –
COC(=O)c1cc(C)n(/C(=N\c2ccc(OC)cc2)c2ccccc2)n1 | 40 | – | 62.2 | Reduction [12]: 35.2%; Reduction [22]: 49%; Reduction [23]: 33.8%; Reduction [24]: 44.3%; Reduction [25]: 31.5%; LD50 [5]: 1000 mg/kg; Reduction [20]: 21%; LD50 [6]: 1000 mg/kg; Reduction [26]: 51.3%
COC(=O)c1cc(-c2ccc(Cl)cc2)n(/C(=N\c2ccc(C)cc2)c2ccc(C)cc2)n1 | 9 | 69.8 | – | –
CCC/N=C(/c1ccccc1)n1nc(C(=O)OC)cc1C | 6.2 | 80.5 | – | –
COC(=O)c1cc(C)n(/C(=N\c2ccccc2)c2ccc(Cl)c(Cl)c2)n1 | 24.3 | – | 101.5 | –
COC(=O)c1cc(C)n(/C(=N\c2ccccc2)c2ccccc2OC)n1 | 25.7 | – | 58.3 | –
COC(=O)c1cc(-c2ccc(Cl)cc2)n(/C(=N\c2ccc(Cl)cc2)c2ccccc2)n1 | 1.2 | 77.7 | – | –
COC(=O)c1cc(C)n(/C(=N\CC(C)C)c2ccc(F)cc2)n1 | 1.3 | 68.9 | – | –
COC(=O)c1cc(C)n(/C(=N\c2cccc(C)c2C)c2ccccc2)n1 | 8.3 | 75.6 | – | –
COC(=O)c1cc(C)n(/C(=N\c2ccccc2)c2ccccc2C)n1 | 21.4 | – | 57.7 | –
COC(=O)c1cc(C)n(/C(=N\c2ccc(OC)c(OC)c2)c2ccccc2)n1 | 34.1 | – | 58 | –
COC(=O)c1cc(C)n(/C(=N\c2ccc(C)cc2)c2ccccc2)n1 | 18.9 | – | 71.9 | –
COC(=O)c1cc(C)n(/C(=N\CCC(C)C)c2ccccc2)n1 | 1.3 | 91.3 | – | –
COC(=O)c1cc(C)n(/C(=N\CC(C)C)c2ccccc2)n1 | 25.5 | 59.7 | – | –
C=CC/N=C(/c1ccccc1)n1nc(C(=O)OC)cc1C | 7 | 69.6 | – | –
COC(=O)c1cc(C)n(/C(=N\C2CCCCC2)c2ccccc2OC)n1 | 20.5 | – | 68.4 | –
CCCCNC(=N)NC(=N)N [BUFORMIN] | – | – | – | Reduction [4]: 50%; Reduction [27]: 25.9%; LD50 [5]: 140 mg/kg; LD50 [6]: 300 mg/kg; Reduction [26]: 0%; Reduction [9]: 21.9%
COc1ccc(/N=C(/c2ccccc2)n2nc(C)cc2C)cc1 | 27.2 | – | 60.6 | –
N=C(N)NC(=N)NCCc1ccccc1 [PHENFORMIN] | – | – | – | Reduction [28]: 52.9%; Reduction [29]: 46%; Reduction [19]: 62%; Reduction [30]: 25.3%; Reduction [26]: 0%
